ChEMBL document CHEMBL3297742, “Tetrahydronaphthyridine and dihydronaphthyridinone ethers as positive allosteric modulators of the metabotropic glutamate receptor 5 (mGlu₅)” (J Med Chem, 2014)

Legend:
[1] = Retention time of the compound by LCMS analysis; assay type: physicochemical
[2] = Ratio of unbound drug level in brain to plasma in rat; assay type: ADME, cell-free
Method in brief: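 Kp,uu derived from the in vivo brain:plasma ratio and in vitro rat fu,plasma/fu,brain, with the binding values from rat plasma protein and rat brain homogenate binding experiments.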

[3] = target: Metabotropic glutamate receptor 5 (Rattus norvegicus, UniProt P31424); test: Positive allosteric modulator activity at rat mGlu5 receptor expressed in HEK293 cells assessed as potentiation of glutamate-induced calcium mobilization by fluorescence assay; assay type: functional, cell-based; conditions: read-out: EC50
Sequence of Metabotropic glutamate receptor 5 (P31424 whole entry): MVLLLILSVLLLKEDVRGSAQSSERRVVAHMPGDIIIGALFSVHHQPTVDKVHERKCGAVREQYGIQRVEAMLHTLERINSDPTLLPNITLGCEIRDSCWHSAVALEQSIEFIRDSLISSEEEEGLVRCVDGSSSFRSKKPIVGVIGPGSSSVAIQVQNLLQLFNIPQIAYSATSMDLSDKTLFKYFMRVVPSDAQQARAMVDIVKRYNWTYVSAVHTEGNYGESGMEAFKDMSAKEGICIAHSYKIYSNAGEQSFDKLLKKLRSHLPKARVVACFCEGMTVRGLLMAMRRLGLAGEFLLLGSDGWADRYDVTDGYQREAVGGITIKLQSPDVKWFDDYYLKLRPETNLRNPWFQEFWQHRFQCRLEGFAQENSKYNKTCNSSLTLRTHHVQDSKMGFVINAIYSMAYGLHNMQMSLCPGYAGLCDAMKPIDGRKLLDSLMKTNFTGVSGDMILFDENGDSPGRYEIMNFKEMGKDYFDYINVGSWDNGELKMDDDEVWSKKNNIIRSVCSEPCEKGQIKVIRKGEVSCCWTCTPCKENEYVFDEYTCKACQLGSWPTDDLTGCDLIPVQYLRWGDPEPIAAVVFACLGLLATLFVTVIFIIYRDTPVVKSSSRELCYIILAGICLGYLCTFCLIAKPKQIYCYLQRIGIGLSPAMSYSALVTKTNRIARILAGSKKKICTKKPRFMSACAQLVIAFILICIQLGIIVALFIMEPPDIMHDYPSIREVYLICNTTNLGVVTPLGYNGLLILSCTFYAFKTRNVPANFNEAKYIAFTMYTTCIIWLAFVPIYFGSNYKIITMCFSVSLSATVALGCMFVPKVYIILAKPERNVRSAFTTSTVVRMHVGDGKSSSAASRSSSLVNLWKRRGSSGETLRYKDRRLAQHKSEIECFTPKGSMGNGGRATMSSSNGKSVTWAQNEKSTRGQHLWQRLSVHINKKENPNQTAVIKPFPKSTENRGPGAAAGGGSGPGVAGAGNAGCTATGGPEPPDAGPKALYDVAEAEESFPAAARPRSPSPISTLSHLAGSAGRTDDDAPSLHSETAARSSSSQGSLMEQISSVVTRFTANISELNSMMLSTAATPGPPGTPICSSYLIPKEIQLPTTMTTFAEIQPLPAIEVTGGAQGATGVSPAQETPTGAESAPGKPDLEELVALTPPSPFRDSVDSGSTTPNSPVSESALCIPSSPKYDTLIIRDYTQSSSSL
Method in brief: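 HEK293 cells stably expressing rat mGlu5, 15000 cells/well, grown overnight, loaded with 1 µM Fluo-4AM for 50 min at 37 °C in HBSS/20 mM HEPES/2.5 mM probenecid pH 7.4. Compound added, then an EC20 of glutamate 140 s later and an EC80 90–120 s after that. Fluorescence over basal normalized to maximal glutamate response (100 µM glutamate); compound at up to 30 µM; ≥3 independent determinations.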

Plasma [4] = test: Fraction unbound in human plasma; assay type: ADME, cell-free
Plasma [5] = test: Fraction unbound in rat plasma; assay type: ADME, cell-free
[6] = target: Metabotropic glutamate receptor 2 (Rattus norvegicus, UniProt P31421); test: Positive allosteric modulator activity at rat mGlu2 receptor expressed in HEK293 cells assessed as glutamate-induced GIRK channel-mediated thallium flux treated 140s prior to gluatamate challenge by fluorescence analysis; assay type: cell-based
Sequence of Metabotropic glutamate receptor 2 (P31421 whole entry): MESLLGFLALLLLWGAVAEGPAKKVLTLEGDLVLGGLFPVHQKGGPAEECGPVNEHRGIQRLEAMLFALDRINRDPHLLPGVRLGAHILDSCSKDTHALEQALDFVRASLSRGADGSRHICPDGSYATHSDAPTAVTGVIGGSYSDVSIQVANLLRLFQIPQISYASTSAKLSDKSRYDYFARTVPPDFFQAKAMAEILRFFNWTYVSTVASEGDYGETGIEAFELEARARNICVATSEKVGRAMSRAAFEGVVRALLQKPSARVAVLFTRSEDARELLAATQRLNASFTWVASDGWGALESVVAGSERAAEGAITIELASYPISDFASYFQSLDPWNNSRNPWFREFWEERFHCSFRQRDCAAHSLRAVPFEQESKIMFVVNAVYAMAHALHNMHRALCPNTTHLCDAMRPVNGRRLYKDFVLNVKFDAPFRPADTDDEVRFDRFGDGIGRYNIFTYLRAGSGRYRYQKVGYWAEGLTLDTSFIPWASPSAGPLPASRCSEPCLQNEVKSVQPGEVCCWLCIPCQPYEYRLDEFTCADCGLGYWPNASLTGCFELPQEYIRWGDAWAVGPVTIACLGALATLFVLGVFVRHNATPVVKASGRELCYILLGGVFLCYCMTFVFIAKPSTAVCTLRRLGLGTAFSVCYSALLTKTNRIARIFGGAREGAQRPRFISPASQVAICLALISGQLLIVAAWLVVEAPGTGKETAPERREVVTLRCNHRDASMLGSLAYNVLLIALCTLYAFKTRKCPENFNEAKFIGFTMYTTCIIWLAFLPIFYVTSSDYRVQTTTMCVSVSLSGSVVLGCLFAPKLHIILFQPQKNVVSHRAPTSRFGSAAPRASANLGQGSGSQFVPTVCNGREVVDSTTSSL
Method in brief: (§1)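 HEK293-GIRK cells expressing rat mGlu2, 3, 4, 6, 7 or 8, 15000 cells/well. Vehicle or 10 µM compound added, then 140 s later a glutamate CRC (L-AP4 for mGlu7) in thallium buffer (12 mM thallium sulfate, 10 mM HEPES). Thallium flux through GIRK read by fluorescence.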

[7] = target: Metabotropic glutamate receptor 6 (Rattus norvegicus, UniProt P35349); test: Positive allosteric modulator activity at rat mGlu6 receptor expressed in HEK293 cells assessed as glutamate-induced GIRK channel-mediated thallium flux treated 140s prior to gluatamate challenge by fluorescence analysis; assay type: cell-based; method in brief: as §1
Sequence of Metabotropic glutamate receptor 6 (P35349 whole entry): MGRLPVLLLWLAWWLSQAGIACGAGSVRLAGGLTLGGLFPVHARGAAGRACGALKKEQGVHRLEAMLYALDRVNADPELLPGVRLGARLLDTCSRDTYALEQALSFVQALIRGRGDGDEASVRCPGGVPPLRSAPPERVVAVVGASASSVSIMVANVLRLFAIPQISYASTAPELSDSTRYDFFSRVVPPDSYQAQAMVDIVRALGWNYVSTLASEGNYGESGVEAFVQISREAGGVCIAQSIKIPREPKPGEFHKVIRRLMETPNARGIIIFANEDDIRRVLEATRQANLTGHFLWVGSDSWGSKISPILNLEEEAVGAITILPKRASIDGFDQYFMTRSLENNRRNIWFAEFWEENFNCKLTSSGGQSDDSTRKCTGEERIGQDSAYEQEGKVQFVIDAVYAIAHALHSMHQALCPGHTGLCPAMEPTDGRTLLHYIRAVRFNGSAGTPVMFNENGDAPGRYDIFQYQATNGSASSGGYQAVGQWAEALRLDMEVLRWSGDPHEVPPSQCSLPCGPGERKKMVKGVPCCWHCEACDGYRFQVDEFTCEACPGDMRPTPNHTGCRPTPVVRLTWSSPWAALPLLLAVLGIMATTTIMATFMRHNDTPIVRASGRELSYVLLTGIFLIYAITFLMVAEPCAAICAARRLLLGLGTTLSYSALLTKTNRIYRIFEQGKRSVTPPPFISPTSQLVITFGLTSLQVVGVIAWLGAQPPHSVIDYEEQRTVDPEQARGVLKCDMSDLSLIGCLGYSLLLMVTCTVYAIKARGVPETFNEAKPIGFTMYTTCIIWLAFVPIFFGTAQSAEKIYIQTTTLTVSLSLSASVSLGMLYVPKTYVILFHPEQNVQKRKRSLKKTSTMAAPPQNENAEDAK

[8] = target: Metabotropic glutamate receptor 8 (Rattus norvegicus, UniProt P70579); test: Positive allosteric modulator activity at rat mGlu8 receptor expressed in HEK293 cells assessed as glutamate-induced GIRK channel-mediated thallium flux treated 140s prior to glutamate challenge by fluorescence analysis; assay type: cell-based; method in brief: as §1
Sequence of Metabotropic glutamate receptor 8 (P70579 whole entry): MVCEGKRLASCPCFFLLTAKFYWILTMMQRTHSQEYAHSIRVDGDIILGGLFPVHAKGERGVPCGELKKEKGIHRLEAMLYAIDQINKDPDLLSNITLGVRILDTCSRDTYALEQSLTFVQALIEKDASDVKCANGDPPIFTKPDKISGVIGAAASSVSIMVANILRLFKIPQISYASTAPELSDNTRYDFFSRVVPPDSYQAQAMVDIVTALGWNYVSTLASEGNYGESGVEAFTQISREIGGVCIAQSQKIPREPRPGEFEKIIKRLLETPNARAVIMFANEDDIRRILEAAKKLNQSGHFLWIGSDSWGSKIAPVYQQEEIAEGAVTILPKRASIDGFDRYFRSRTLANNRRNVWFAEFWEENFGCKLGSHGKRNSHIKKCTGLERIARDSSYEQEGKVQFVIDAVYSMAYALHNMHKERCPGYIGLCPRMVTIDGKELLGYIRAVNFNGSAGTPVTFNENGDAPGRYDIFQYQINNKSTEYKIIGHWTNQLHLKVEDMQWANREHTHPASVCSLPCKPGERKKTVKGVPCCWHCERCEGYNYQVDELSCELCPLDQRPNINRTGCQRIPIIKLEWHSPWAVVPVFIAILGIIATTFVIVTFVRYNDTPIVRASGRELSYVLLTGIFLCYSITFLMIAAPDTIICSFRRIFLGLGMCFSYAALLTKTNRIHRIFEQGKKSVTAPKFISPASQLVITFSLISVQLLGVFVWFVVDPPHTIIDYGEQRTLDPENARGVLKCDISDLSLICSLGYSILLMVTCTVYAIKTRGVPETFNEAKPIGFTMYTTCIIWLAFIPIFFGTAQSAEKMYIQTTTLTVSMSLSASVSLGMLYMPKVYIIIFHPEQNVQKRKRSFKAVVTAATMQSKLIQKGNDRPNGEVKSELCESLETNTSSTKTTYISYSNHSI

[9] = Fraction unbound in rat brain; assay type: ADME, tissue-based
Method in brief: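 Fraction unbound measured by rat brain homogenate binding.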

Cytochrome P450 2D6 = Cytochrome P450 2D6 (Homo sapiens, UniProt P10635); test: Inhibition of CYP2D6 in human liver microsomes; assay type: ADME
Sequence of Cytochrome P450 2D6 (P10635 whole entry): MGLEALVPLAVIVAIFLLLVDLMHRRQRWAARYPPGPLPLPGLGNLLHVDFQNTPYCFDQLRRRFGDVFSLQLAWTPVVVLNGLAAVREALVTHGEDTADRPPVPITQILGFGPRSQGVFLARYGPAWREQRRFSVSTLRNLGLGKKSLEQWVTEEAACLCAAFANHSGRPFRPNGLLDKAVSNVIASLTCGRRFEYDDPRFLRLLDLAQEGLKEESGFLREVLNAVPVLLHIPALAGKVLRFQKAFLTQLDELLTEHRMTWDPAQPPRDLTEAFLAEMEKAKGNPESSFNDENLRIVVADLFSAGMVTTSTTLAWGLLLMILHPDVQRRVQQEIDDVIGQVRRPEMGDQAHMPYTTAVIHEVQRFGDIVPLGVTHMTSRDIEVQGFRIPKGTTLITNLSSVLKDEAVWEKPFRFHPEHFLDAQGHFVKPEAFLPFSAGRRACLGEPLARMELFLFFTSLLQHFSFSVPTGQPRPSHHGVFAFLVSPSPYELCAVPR
Method in brief: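 CYP1A2, 2C9, 2D6 and 3A4 inhibition measured together in a cocktail assay with human liver microsomes and known probe substrates; IC50 determined.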

[10] = Kinetic solubility of the compound in buffer at pH 4; assay type: physicochemical
Method in brief: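 Kinetic aqueous solubility measured in buffers at pH 2, 4 and 7.4.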

Rattus norvegicus = test: Reversal of amphetamine-induced hyperlocomotion in Sprague-Dawley rat at 56.6 mg/kg, po administered for 30 mins prior to amphetamine challenge for 60 mins; assay type: functional
Method in brief: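 Male Sprague–Dawley rats (250–375 g), food-deprived the evening before, were habituated 30 min in locomotor chambers. They were then dosed po with vehicle (20% HP-β-CD in water, pH 6–7, max 10 mL/kg) or test article, followed 30 min later by amphetamine 1 mg/kg sc, n = 6–8 per group. Photobeam breaks were counted per 5 min over 120 min. Percent reversal used t = 60–120 totals versus the vehicle + amphetamine group, reported as mean ± SE.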

O=C1NCCc2nc(OCc3cccc(F)c3)ccc21
Retention_time [1]: 0.736 min
K(p,uu,brain) [2]: 1.1
EC50 [3]: 0.225 µM
Fu (Plasma [4]): 0.047
Fu (Plasma [5]): 0.034
EC50 [6]: > 10 µM
EC50 [7]: > 10 µM
EC50 [8]: > 10 µM
fraction unbound [9]: 0.02
IC50 (Cytochrome P450 2D6): > 30 µM
Kinetic_solubility [10]: 29 µM
inhibition in vivo at 56.6 mg/kg (Rattus norvegicus): > 30%
